Data as given in ChEMBL document CHEMBL1147580, “Antihyperglycemic activity of 2-methyl-3,4,5-triaryl-1H-pyrroles in SLM and STZ models” (2004).
Activity calls are given as the source filed them. The calls are words filed in the database; no cut-off is given here.

Experiments:
Rattus norvegicus [1] = experiment: In vivo anti-hyperglycaemic activity of compound in rat sucrose(100 mg/kg, oral gavage) loaded model (SLM) at 100 mg/kg dose; NA = not active; assay type: functional, organism-based; parameters: dose 100 mg/kg
In short: (§1)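 Overnight-fasted male Sprague–Dawley rats, five per group, were bled at baseline and then given the compound at 100 mg/kg by oral gavage. Sucrose (10 gm/kg) was loaded 30 min later. Blood glucose was taken at 30, 60, 90 and 120 min after the load, and % fall was calculated by the AUC method. Values are means of three experiments.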

Rattus norvegicus [2] = experiment: In vivo anti-hyperglycaemic activity of compound in rat sucrose(100 mg/kg, oral gavage) loaded model (SLM) at 100 mg/kg dose; assay type: functional; in short: as §1
Rattus norvegicus [3] = experiment: In vivo anti-hyperglycaemic activity of compound in rat streptozotocin(60 mg/kg, ip) model (STZ) at 100 mg/kg dose

For `Cc1[nH]c(-c2ccccc2)c(-c2ccccc2)c1-c1ccccc1F`, the Blood sugar lowering (Rattus norvegicus [1]) was “inactive”.
`Cc1[nH]c(-c2ccccc2)c(-c2ccccc2)c1-c1ccc(F)cc1` was tested, and the Blood sugar lowering (Rattus norvegicus [2]) was 49.7% and the Blood sugar lowering (Rattus norvegicus [3]) was 34.7%.
`c1ccc(-c2nc(-c3ccccc3)c(-c3ccccc3)nc2-c2ccccc2)cc1` was tested, and the Blood sugar lowering (Rattus norvegicus [2]) was 21.9%.
For `Cc1[nH]c(-c2ccc(Cl)cc2)c(-c2ccc(Cl)cc2)c1-c1ccccc1F`, the Blood sugar lowering (Rattus norvegicus [1]) was “inactive”.
`Cc1[nH]c(-c2ccc(Cl)cc2)c(-c2ccc(Cl)cc2)c1-c1ccc(F)cc1` was tested, and the Blood sugar lowering (Rattus norvegicus [1]) was “inactive”.
`COc1ccc(-c2c(C)[nH]c(-c3ccccc3)c2-c2ccccc2)cc1OC` was tested, and the Blood sugar lowering (Rattus norvegicus [2]) was 27.8% and the Blood sugar lowering (Rattus norvegicus [3]) was 28.6%.
In the case of `COc1ccc(-c2[nH]c(C)c(-c3ccc(F)cc3)c2-c2ccc(OC)cc2)cc1`, the Blood sugar lowering (Rattus norvegicus [2]) is reported as 14.7%.
Work on `COc1ccc(-c2c(C)[nH]c(-c3ccccc3)c2-c2ccccc2)c(OC)c1` yielded a Blood sugar lowering (Rattus norvegicus [2]) of 20.3%.
For `Cc1[nH]c(-c2cccc(Cl)c2)c(-c2cccc(Cl)c2)c1-c1ccc(F)cc1`, the Blood sugar lowering (Rattus norvegicus [1]) was “inactive”.
Molecule `Cc1[nH]c(-c2ccccc2)c(-c2ccccc2)c1-c1cccc(C(F)(F)F)c1` has a Blood sugar lowering (Rattus norvegicus [2]) of 40.8% and a Blood sugar lowering (Rattus norvegicus [3]) of 25.1%.
